Activity calls are given as the source filed them. The calls are words filed in the database; no cut-off is given here.

Holding throughout (format): cell-based
One test concerns RAW264.7. Nature of the test: Activation of RXR/LXR heterodimer in mouse RAW264.7 cells assessed as increase in ABCA1 mRNA level at 10 uM by quantitative RT-PCR analysis. The method, boiled down: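 RAW264.7 macrophages in DMEM/10% FBS, exposed 24 h with or without LXR agonist T0901317; ABCA1 mRNA by SYBR green qRT-PCR, β-actin-normalized, fold vs vehicle; means ± SD of three determinants, one of three independent experiments; one-way ANOVA, Bonferroni.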

For test [1], the system named is F9. The test can be described thus: Activation of RAR/RXR heterodimer in mouse F9 cells assessed as increase in CYP26A1 mRNA level at 10 uM by quantitative RT-PCR analysis. The method, boiled down: (§1)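 F9 teratocarcinoma cells on 0.2% gelatin-coated dishes in DMEM/10% FBS; 24 h exposure with or without atRA (0.1 μM). CYP26A1 mRNA by qRT-PCR normalized to β-actin, fold vs vehicle; means ± SD of three determinants, one of three experiments; ANOVA/Bonferroni.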

For test [2], the system named is F9. Nature of the test: Activation of RAR/RXR heterodimer in mouse F9 cells assessed as increase in CYP26A1 mRNA level at 10 uM by quantitative RT-PCR analysis in presence of atRA. Summed up: as §1
The species named for a further test is Homo sapiens. Nature of the test: Activation of RXR/VDR heterodimer in human hepatoma cells assessed as increase in CYP24A1 mRNA level at 10 uM in presence of VDR agonist calcitriol by quantitative RT-PCR analysis. The method, boiled down: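 HLE hepatoma cells treated 24 h with or without VD3 (0.1 μM); CYP24A1 mRNA by SYBR green qRT-PCR normalized to β-actin (delta-delta Ct), fold over vehicle; means ± SD of three determinants, representative of three experiments.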

The nature of test [3]: Activation of LXR in mouse C2C12 cells assessed as induction of LPL mRNA expression at 10 uM after 24 hrs in presence of T0901317 by quantitative RT-PCR analysis. The method, boiled down: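 C2C12 myoblasts grown in DMEM/10% FBS, differentiated at confluence in 2% horse serum, medium changed every other day for 5 days; myotubes treated 24 h with or without T0901317 (1 μM). Total RNA, DNase-treated, oligo(dT) RT from 0.5 μg, SYBR green qPCR; normalized to β-actin (delta-delta Ct), fold over vehicle; mean ± SD of four determinants, one of two experiments.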

Take `CC(C)=CCc1cc([C@@H]2CC(=O)c3ccc(O)c(CC=C(C)C)c3O2)cc2c1OC(C(C)(C)O)C2` (stereo not given in full): the outcome (in the test with RAW264.7; in the test with F9 [1]; with F9 [2]; in test [3]) was Active. The outcome in the test filed under Homo sapiens was inactive.

Source of the values: ChEMBL document CHEMBL3351942, “Rexinoids isolated from Sophora tonkinensis with a gene expression profile distinct from the synthetic rexinoid bexarotene” (J Nat Prod, 2014).
